Assays:
Assay type in all cases: physicochemical
[1] = Chemical stability in 0.5 M NaOH/EtOH solution at room temperature assessed as time taken for complete hydrolysis
Summary of the method: (§1)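 Nucleoside derivatives carrying 2-substituted benzoyl masking groups were kept in the basic solution. The time until hydrolysis was complete was recorded. Substrates showing no change over a 24 h observation window were scored as stable at 24 h.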

[2] = Chemical stability in NH3-EtOH (9:1, v/v) at room temperature assessed as time taken for complete hydrolysis; summary of the method: as §1
[3] = Chemical stability in 2 M NaOH/EtOH solution at room temperature assessed as time taken for complete hydrolysis; summary of the method: as §1
[4] = Chemical stability in NH3-EtOH (9:1, v/v) at 55 deg C assessed as time taken for complete hydrolysis; summary of the method: as §1
[5] = Chemical stability in 1.5 M NaOMe/MeOH solution at room temperature assessed as time taken for complete hydrolysis; summary of the method: as §1

Row | Structure (SMILES) | Stability [1] [h] | Stability [2] [h] | Stability [3] [h] | Stability [4] [h] | Stability [5] [h]
1 | Cc1cn([C@H]2C[C@H](O)[C@@H](COC(=O)c3ccccc3C(C)(C)C)O2)c(=O)[nH]c1=O | 24 | > 24 | 4 | > 24 | –
2 | Cc1cn([C@H]2C[C@H](O)[C@@H](COC(=O)c3ccccc3[Si](C)(C)C)O2)c(=O)[nH]c1=O | 24 | > 24 | 4 | > 24 | –
3 | C[Si](C)(C)c1ccccc1C(=O)O[C@@H]1[C@H](O)[C@@H](CO)O[C@H]1n1ccc(=O)[nH]c1=O | – | 48 | – | 8 | –
4 | Cc1cn([C@H]2C[C@H](O)[C@@H](COC(=O)C=C[Si](C)(C)C)O2)c(=O)[nH]c1=O | – | 12 | – | 4 | –
5 | C[Si](C)(C)c1ccccc1C(=O)Nc1ccn([C@H]2C[C@H](O)[C@@H](CO)O2)c(=O)n1 | – | – | > 24 | > 24 | > 24
6 | Cc1ccccc1C(=O)OC[C@H]1O[C@@H](n2cc(C)c(=O)[nH]c2=O)C[C@@H]1O | 1 | 24 | 0.25 | 10 | –
